Results: ChEMBL document CHEMBL1255516, “Identification of a new biaryl scaffold generating potent renin inhibitors” (Bioorg Med Chem Lett, 2010)

Key:
[1] = Half life in Sprague-Dawley rat at 4 mg/kg, iv; type: ADME, organism-based; design: dose 4 mg/kg, route intravenous; conditions: in vivo
Outline: (§1)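 Sprague–Dawley rats dosed iv at 4 mpk as the HCl salt in 60% PEG 200/water, 1 ml/kg.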

[2] = Volume of distribution at steady state in Sprague-Dawley rat at 4 mg/kg, iv; type: ADME, organism-based; design: dose 4 mg/kg, route intravenous; conditions: in vivo, read-out: Vdss; outline: as §1
Rattus norvegicus = experiment: AUC in Sprague-Dawley rat at 30 mg/kg, po; conditions: in vivo
Renin [3] = target: T1, Renin (Homo sapiens, UniProt P00797); experiment: Inhibition of human recombinant renin in phosphate buffer
T1 sequence (P00797 whole entry): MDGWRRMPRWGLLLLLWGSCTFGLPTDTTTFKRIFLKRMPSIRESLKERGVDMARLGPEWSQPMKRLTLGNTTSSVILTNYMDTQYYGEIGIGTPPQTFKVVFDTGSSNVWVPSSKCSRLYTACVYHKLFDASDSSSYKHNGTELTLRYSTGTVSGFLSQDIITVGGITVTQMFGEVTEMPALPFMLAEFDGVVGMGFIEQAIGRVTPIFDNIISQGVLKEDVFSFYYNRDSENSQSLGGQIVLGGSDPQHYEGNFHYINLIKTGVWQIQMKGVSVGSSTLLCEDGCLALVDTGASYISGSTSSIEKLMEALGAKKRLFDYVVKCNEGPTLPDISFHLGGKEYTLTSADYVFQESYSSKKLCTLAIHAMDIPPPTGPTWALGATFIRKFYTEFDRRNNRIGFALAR
Outline: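 Recombinant human renin in PBS with 1 mM EDTA, 0.1% BSA, pH 7.4, premixed at 4 °C with human tetradecapeptide(1–14) substrate (stock 5 μM in 10 mM HCl) and hydroxyquinoline sulfate (stock 30 mM). Compounds diluted in DMSO were added, then incubated 3 h at 37 °C. Angiotensin I accumulation was measured; IC50 from % inhibition curve fit, mean of at least two experiments.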

Renin [4] = target: T1, Renin; experiment: Inhibition of human recombinant renin in plasma
Outline: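 Pooled frozen human citrate plasma supplemented with recombinant human renin (150 pg/ml final). Inhibitor in DMSO at various concentrations added to a 7:1 mix of plasma and trapping anti-angiotensin I antibody (final antiserum 1:50,000) in Tris/EDTA, pH 7.2.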

[5] = Oral bioavailability in Sprague-Dawley rat at 30 mg/kg; type: ADME, organism-based; conditions: in vivo
Outline: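 Sprague–Dawley rats dosed orally at 30 mpk as the HCl salt in 0.5% methocel, 5 ml/kg; iv reference dose 4 mpk in 60% PEG 200/water, 1 ml/kg.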

[6] = Clearance in Sprague-Dawley rat at 4 mg/kg, iv; type: ADME, organism-based; design: dose 4 mg/kg, route intravenous; conditions: in vivo; outline: as §1
[7] = AUC in Sprague-Dawley rat at 30 mg/kg, po; conditions: Sprague-Dawley, plasma

SMILES	IC50 (Renin [3]) [nM]	IC50 (Renin [4]) [nM]	other results
COCCCc1ccc(Cl)c(CN(C(=O)[C@@H](CN)Cc2ccc(OCCOc3c(Cl)cc(C)cc3Cl)cc2)C2CC2)c1			half-life [1]: 6 h; Vd [2]: 12 L/kg; AUC (Rattus norvegicus): 8.3 µM·h
COC(=O)CCc1ccccc1-c1ccc(C(CN)Cc2ccc(OCCOc3c(Cl)cc(C)cc3Cl)cc2)c(C)c1 (stereo not drawn)	0.09	141	
Cc1cc(Cl)c(OCCOc2ccc(CC(CN)c3ccc(-c4ccccc4CCC(=O)N(C)C)cc3C)cc2)c(Cl)c1 (stereo not drawn)		1110	
Cc1cc(Cl)c(OCCOc2ccc(CC(CN)c3ccc(-c4ccccc4CCOC(N)=O)cc3C)cc2)c(Cl)c1 (stereo not drawn)	1.02	103	
CC(=O)NCCc1ccccc1-c1ccc(C(CN)Cc2ccc(OCCOc3c(Cl)cc(C)cc3Cl)cc2)c(C)c1 (stereo not drawn)	0.04		bioavailability [5]: 23%; clearance [6]: 34 mL/min/kg; half-life [1]: 7 h; Vd [2]: 9 L/kg; AUC [7]: 5.5 µM·h
CC(=O)NCCCc1ccccc1-c1ccc(C(CN)Cc2ccc(OCCOc3c(Cl)cc(C)cc3Cl)cc2)c(C)c1 (stereo not drawn)	0.97	131	
Cc1cc(Cl)c(OCCOc2ccc(CC(CN)c3ccc(-c4ccccc4Cl)cc3Cl)cc2)c(Cl)c1 (stereo not drawn)	0.52		
COCCCc1ccccc1-c1ccc(C(CN)Cc2ccc(OCCOc3c(Cl)cc(C)cc3Cl)cc2)c(C)c1 (stereo not drawn)	0.44		
COC(=O)Cc1ccccc1-c1ccc(C(CN)Cc2ccc(OCCOc3c(Cl)cc(C)cc3Cl)cc2)c(C)c1 (stereo not drawn)	12.9	534	
CC(=O)NCc1ccccc1-c1ccc(C(CN)Cc2ccc(OCCOc3c(Cl)cc(C)cc3Cl)cc2)c(C)c1 (stereo not drawn)	2.1	138	
Cc1cc(Cl)c(OCCOc2ccc(CC(CN)c3ccc(-c4cnc5cnccn45)cc3C)cc2)c(Cl)c1 (stereo not drawn)	3.9	416	
Cc1cc(Cl)c(OCCOc2ccc(CC(CN)c3ccc(-c4ccnc(N)c4)cc3C)cc2)c(Cl)c1 (stereo not drawn)	1.7	228	
Cc1cc(Cl)c(OCCOc2ccc(CC(CN)c3ccc(-c4cncnc4)cc3C)cc2)c(Cl)c1 (stereo not drawn)	4.9	614	
